Measured values reported in ChEMBL document CHEMBL5154945, “Discovery and Optimization of Pyrrolopyrimidine Derivatives as Selective Disruptors of the Perinucleolar Compartment, a Marker of Tumor Progression toward Metastasis” (J Med Chem, 2022).

Legend:
PC-3M = test: Anticancer activity in human PC-3M cells expressing PTB/GFP fusion protein assessed as perinucleolar compartment disassembly and measured after 24 hrs by Hoechst 33342 staining based microscopic method; type: functional, cell-based
Summary of the method: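 Imaged by high-content microscopy. Nuclei with PNC spots ≥3 and >0 scored positive. PNC prevalence % = PNC-positive nuclei/total nuclei ×100, normalized to DMSO (0% activity) and 0% PNC (−100%). IC50 from concentration-response.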

[1] = Permeability of the compound at pH 7.4 incubated for 30 mins by UV plate reader based PAMPA assay; conditions: for permeability: pampa, pH 7.4, 0.5 h; for Papp at 0.5 h: PAMPA, pH 7.4
[2] = Microsomal stability in CD1 mouse liver microsomes assessed as half life measured upto 60 mins in presence of NADPH by LC-MS analysis; conditions: for t1/2: mouse, microsomes, 1 h; for half-life at 1 h: CD1, mouse, liver microsomes

Row | IC50 (PC-3M; read-out: IC50) | permeability [1] | t1/2 [2] | IC50 (PC-3M; read-out: pIC50 (converted)) | half-life at 1 h [2] | Papp at 0.5 h [1] | SMILES
1 | 10 µM | 1229.2 10^-6 cm/s | 7.3 min |  |  |  | N=c1c2c(-c3ccccc3)c(-c3ccccc3)n(CCc3ccccc3)c2ncn1CC1CCOCC1
2 |  |  | 32.2 min | 5.01 µM |  |  | N=c1c2c(-c3ccccc3)c(-c3ccccc3)n(Cc3ccccc3)c2ncn1C1CCN(Cc2ccccc2)CC1
3 | > 20 µM | > 1000 10^-6 cm/s | 58.7 min |  |  |  | COc1ccc(-c2c(-c3ccc(OC)cc3)n(Cc3ccccc3)c3ncn(C4CCOCC4)c(=N)c23)cc1
4 | 12.6 µM | 294.4 10^-6 cm/s | 77.9 min |  |  |  | CN(C)CCCn1cnc2c(c(-c3ccccc3)c(-c3ccccc3)n2CCc2ccccc2)c1=N
5 |  | 1246.89 10^-6 cm/s |  | 3.39 µM | 120 min |  | N=c1c2c(-c3ccccc3)c(-c3ccccc3)n(Cc3ccc(OC(F)(F)F)cc3)c2ncn1[C@H]1CC[C@@H](O)CC1
6 |  | 1266.09 10^-6 cm/s | 13 min | 9.33 µM |  |  | COc1ccc(Cn2c(-c3ccccc3)c(-c3ccccc3)c3c(=N)n(CC4CCOCC4)cnc32)cc1
7 | > 20 µM | 609.3 10^-6 cm/s |  |  | 120 min |  | Cc1c(C)n(Cc2ccccc2)c2ncn(CCCO)c(=N)c12
8 | > 20 µM |  |  |  |  | > 1000 ×10⁻⁶ cm/s | COc1ccc(-c2c(-c3ccc(OC)cc3)n(Cc3ccccc3)c3ncn(CCCO)c(=N)c23)cc1
9 |  | > 1000 10^-6 cm/s | 14 min | 23.4 µM |  |  | N=c1c2c(-c3ccccc3)c(-c3ccccc3)n(Cc3ccccc3)c2ncn1CCCN1CCN(c2ccccc2)CC1
10 |  | > 1000 10^-6 cm/s | 4.3 min | 23.4 µM |  |  | CCOC(CCCn1cnc2c(c(-c3ccccc3)c(-c3ccccc3)n2Cc2ccccc2)c1=N)OCC
11 |  |  | 70 min | 1.17 µM |  | > 1000 ×10⁻⁶ cm/s | N=c1c2c(-c3ccccc3)c(-c3ccccc3)n(Cc3ccc(S(N)(=O)=O)cc3)c2ncn1C1CCOCC1
12 |  | < 1 10^-6 cm/s | 26.7 min |  |  |  | N=c1c2c(-c3ccccc3)c(-c3ccccc3)n(Cc3ccc(S(N)(=O)=O)cc3)c2ncn1CCCO
13 | > 20 µM |  |  |  |  |  | OCCCNc1ncnc2c1c(-c1ccccc1)c(-c1ccccc1)n2Cc1ccccc1
14 | 2.83 µM |  |  | 2.82 µM | 31.1 min | > 1000 ×10⁻⁶ cm/s | COc1ccc(Cn2c(-c3ccccc3)c(-c3ccccc3)c3c(=N)n(CCO)cnc32)cc1
15 | > 20 µM |  |  |  |  |  | N=c1c2c3c(n(CCc4ccccc4)c2ncn1C1CCOCC1)CCCC3
16 |  | > 1000 10^-6 cm/s |  | 26.9 µM |  |  | N=c1c2c(-c3ccccc3)c(-c3ccccc3)n(CC3CCCCC3)c2ncn1CCCO
17 |  | > 1000 10^-6 cm/s | 68 min | 0.832 µM |  |  | N=c1c2c(-c3ccccc3)c(-c3ccccc3)n(CC3CC3)c2ncn1C1CCOCC1
18 |  | > 1000 10^-6 cm/s | 9 min | 3.16 µM |  |  | N=c1c2c(-c3ccccc3)c(-c3ccccc3)n(Cc3ccccc3)c2ncn1CCCCCO
19 | > 20 µM | 1270.9 10^-6 cm/s | 9.2 min |  |  |  | N=c1c2c(-c3ccccc3)cn(Cc3ccccc3)c2ncn1CCO
20 | 0.96 µM | > 1000 10^-6 cm/s | 14.5 min | 10 µM |  |  | N=c1c2c(-c3ccccc3)c(-c3ccccc3)n(CCc3ccccc3)c2ncn1C1CCOCC1
21 | 25.1 µM | 1196.9 10^-6 cm/s | 12.1 min | 25.1 µM |  |  | COc1ccc(CCn2cnc3c(c(-c4ccccc4)c(-c4ccccc4)n3Cc3ccccc3)c2=N)cc1OC
22 | 4.47 µM |  |  | 4.47 µM | 6.6 min | > 1000 ×10⁻⁶ cm/s | N=c1c2c(-c3ccccc3)c(-c3ccccc3)n(CCc3ccccc3)c2ncn1CCCCO
23 |  | > 1000 10^-6 cm/s | 6.5 min | 9.33 µM |  |  | N=c1c2c(-c3ccccc3)c(-c3ccccc3)n(Cc3ccccc3)c2ncn1CC1CCCO1 (centres undefined)
24 |  | > 1000 10^-6 cm/s | 25.1 min | 0.832 µM |  |  | N=c1c2c(-c3ccccc3)c(-c3ccccc3)n(Cc3ccccc3)c2ncn1CCO
25 |  |  |  | 0.174 µM |  |  | COc1ccc(Cn2c(-c3ccccc3)c(-c3ccccc3)c3c(=N)n(C4CCOCC4)cnc32)cc1
26 |  | > 1000 10^-6 cm/s | 72 min | 0.955 µM |  |  | N=c1c2c(-c3ccccc3)c(-c3ccccc3)n(Cc3ccc(OC(F)(F)F)cc3)c2ncn1C1CCOCC1
27 | 2.72 µM |  | 4.3 min | 0.955 µM |  |  | N=c1c2c(-c3ccccc3)c(-c3ccccc3)n(CCc3ccccc3)c2ncn1C[C@@H]1CCCC[C@H]1O (relative stereo)
28 | > 20 µM | 1737 10^-6 cm/s | 3 min |  |  |  | N=c1c2c(-c3ccccc3)cn(Cc3ccccc3)c2ncn1Cc1ccco1

Row | IC50 (PC-3M; read-out: IC50) | permeability [1] | t1/2 [2] | IC50 (PC-3M; read-out: pIC50 (converted)) | half-life at 1 h [2] | Papp at 0.5 h [1] | SMILES
29 | > 20 µM |  |  |  | 113 min | 7.2 ×10⁻⁶ cm/s | N=c1c2c(-c3ccccc3)c(-c3ccccc3)n(Cc3ccccc3)c2ncn1CC1COC1
30 | > 20 µM | > 1000 10^-6 cm/s | 29.2 min |  |  |  | COc1ccc(-c2c(-c3ccc(OC)cc3)n(Cc3ccccc3)c3ncn([C@@H]4CCCC[C@H]4O)c(=N)c23)cc1 (mixture of isomers)
31 |  | > 1000 10^-6 cm/s | 17.4 min | 0.933 µM |  |  | N=c1c2c(-c3ccccc3)c(-c3ccccc3)n(Cc3ccccc3)c2ncn1C[C@@H]1CCCC[C@H]1CO (relative stereo)
32 |  | > 1000 10^-6 cm/s | 6.9 min | 10.7 µM |  |  | N=c1c2c(-c3ccccc3)c(-c3ccccc3)n(CCc3ccccc3)c2ncn1CC1CCOC1 (centres undefined)
33 | > 20 µM | 1683.3 10^-6 cm/s | 26.9 min |  |  |  | Cc1c(C)n(Cc2ccccc2)c2ncn(C3CCOCC3)c(=N)c12
34 | > 20 µM | 606 10^-6 cm/s | 6.4 min |  |  |  | C[C@H]([C@@H](O)c1ccccc1)n1cnc2c(c(-c3ccccc3)c(-c3ccccc3)n2Cc2ccccc2)c1=N
35 |  | > 1000 10^-6 cm/s | 19.9 min | 2.14 µM |  |  | COc1ccc(Cn2c(-c3ccccc3)c(-c3ccccc3)c3c(=N)n(CCCO)cnc32)cc1
36 |  |  |  | 2.75 µM |  |  | N=c1c2c(-c3ccccc3)c(-c3ccccc3)n(CC3CCCCC3)c2ncn1[C@H]1CC[C@H](O)CC1
37 |  | > 1000 10^-6 cm/s | 5.3 min | 10.7 µM |  |  | N=c1c2c(-c3ccccc3)c(-c3ccccc3)n(Cc3ccccc3)c2ncn1CC1CCOC1 (centres undefined)
38 | 6.31 µM | > 1000 10^-6 cm/s | 25.4 min |  |  |  | N=c1c2c(-c3ccccc3)c(-c3ccccc3)n(CC3CC3)c2ncn1CCCO
39 |  | > 1000 10^-6 cm/s |  | 0.158 µM | 120 min |  | COc1ccc(Cn2c(-c3ccccc3)c(-c3ccccc3)c3c(=N)n([C@H]4CC[C@H](O)CC4)cnc32)cc1
40 |  | > 1000 10^-6 cm/s | 9.4 min | 8.51 µM |  |  | COc1ccc(Cn2c(-c3ccccc3)c(-c3ccccc3)c3c(=N)n(CC4CCCO4)cnc32)cc1 (centres undefined)
41 |  | > 1000 10^-6 cm/s | 28.8 min | 0.501 µM |  |  | N=c1c2c(-c3ccccc3)c(-c3ccccc3)n(Cc3ccccc3)c2ncn1[C@@H]1CCCC[C@H]1O (relative stereo)
42 |  | > 1000 10^-6 cm/s | 32.6 min | 1.32 µM |  |  | N=c1c2c(-c3ccccc3)c(-c3ccccc3)n(CCc3ccccc3)c2ncn1CCO
43 | > 20 µM | > 1000 10^-6 cm/s |  |  |  |  | COc1ccc(-c2c(-c3ccc(OC)cc3)n(Cc3ccccc3)c3ncn([C@H]4CC[C@H](OC)CC4)c(=N)c23)cc1
44 | > 20 µM | 327.5 10^-6 cm/s | 11.2 min |  |  |  | N#Cc1c(-c2ccccc2)c(-c2ccccc2)n(Cc2ccccc2)c1/N=C/N[C@H]1CC[C@H](O)CC1
45 |  | > 1000 10^-6 cm/s | 8.4 min | 7.94 µM |  |  | N=c1c2c(-c3ccccc3)c(-c3ccccc3)n(CCc3ccccc3)c2ncn1CC1CCCO1 (centres undefined)
46 |  | < 1 10^-6 cm/s | 8.3 min | 25.1 µM |  |  | N=c1c2c(-c3ccccc3)c(-c3ccccc3)n(Cc3ccc(S(N)(=O)=O)cc3)c2ncn1CC1CCOCC1
47 |  |  |  | 1.1 µM |  |  | CO[C@H]1CC[C@H](n2cnc3c(c(-c4ccccc4)c(-c4ccccc4)n3Cc3ccc(OC(F)(F)F)cc3)c2=N)CC1
48 | > 20 µM | 164.7 10^-6 cm/s |  |  |  |  | N=c1c2c(-c3ccccc3)c(-c3ccccc3)n(Cc3ccccc3)c2ncn1CCN
49 | > 20 µM | 196 10^-6 cm/s |  |  |  |  | COc1ccc(-c2c(-c3ccc(OC)cc3)n(Cc3ccccc3)c3ncn([C@H]4CC[C@H](O)CC4)c(=N)c23)cc1
50 | > 20 µM |  |  |  |  |  | CCO/C=N/c1c(C#N)c(-c2ccccc2)c(-c2ccccc2)n1Cc1ccccc1
51 |  | > 1000 10^-6 cm/s |  | 4.37 µM |  |  | N=c1c2c(-c3ccccc3)c(-c3ccccc3)n(Cc3ccc(OC(F)(F)F)cc3)c2ncn1CCCO
52 |  |  |  | 2 µM |  |  | N=c1c2c(-c3ccccc3)c(-c3ccccc3)n(CC3CCCCC3)c2ncn1C1CCOCC1
53 | > 20 µM |  |  |  |  |  | O[C@H]1CC[C@H](Nc2ncnc3c2c(-c2ccccc2)c(-c2ccccc2)n3Cc2ccccc2)CC1
54 | > 20 µM |  |  |  |  |  | N=c1c2c(-c3ccc4c(c3)OCO4)c(-c3ccc4c(c3)OCO4)n(Cc3ccccc3)c2ncn1C1CCOCC1
55 |  |  |  | 0.251 µM |  |  | CO[C@H]1CC[C@H](n2cnc3c(c(-c4ccccc4)c(-c4ccccc4)n3Cc3ccccc3)c2=N)CC1

Row | SMILES | IC50 (PC-3M; read-out: IC50) | permeability [1] | t1/2 [2] | IC50 (PC-3M; read-out: pIC50 (converted)) | half-life at 1 h [2] | Papp at 0.5 h [1]
56 | N=c1c2c(-c3ccccc3)c(-c3ccccc3)n(Cc3ccccc3)c2ncn1[C@H]1CC[C@@H](O)CC1 |  | > 1000 10^-6 cm/s | 52.3 min | 0.832 µM |  | 
